For experiment [1], the target named is Human immunodeficiency virus type 1 protease (Human immunodeficiency virus 1) (UniProt Q72874). As to conditions: 10 uM.
Experiment [2] addresses T1, Human immunodeficiency virus type 1 protease (Human immunodeficiency virus 1, UniProt Q72874). The experiment in a line: Inhibition concentration against HIV-1 protease. The gist of the method:
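Purified HIV-1 protease (30 nM) added after 5 min preincubation of 60.8 µM chromophoric HIV substrate III with inhibitor (DMSO, final below 2.5%). Buffer: 50 mM each glycine, sodium acetate, MES and Tris-HCl, 1.0 M NaCl, 1 mM EDTA, 1 mM DTT, pH 5.5, 37 °C. Cleavage rate from absorbance change at 300 nm. IC50 from activity versus log inhibitor concentration.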

For experiment [3], the target named is T1, Human immunodeficiency virus type 1 protease. The experiment in a line: Binding affinity against HIV-1 protease. The gist of the method: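 Ki from the activity of 20 nM HIV-1 protease across a matrix of substrate (HIV substrate III at 10, 20, 50 and 100 µM) and at least three inhibitor levels: roughly the estimated Ki and 2–4 times it. Tight-binding rate equation fitted by nonlinear regression. Buffer and read-out as in the spectrophotometric cleavage assay.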

`O=C1N(Cc2ccccc2)[C@@H](COc2ccccc2)[C@@H](O)[C@H](O)[C@H](COc2ccccc2)N1Cc1ccccc1`: the inhibition in experiment [1] turned out to be 15%.

In experiment [2], `O=C1N(Cc2ccc(CO)cc2)[C@H](Cc2ccccc2)[C@H](O)[C@@H](O)[C@@H](Cc2ccccc2)N1Cc1ccc(CO)cc1` [DMP-323] had an IC50 of 15 nM. That is a double-digit nanomolar value.

In the case of `COC(=O)c1ccc(CN2C(=O)N(Cc3ccc(C(=O)OC)cc3)[C@H](COc3ccccc3)[C@H](O)[C@@H](O)[C@H]2COc2ccccc2)cc1`, the IC50 in experiment [2] came to 8000 nM.

With `O=S1(=O)N(Cc2ccccc2)[C@H](CCc2ccccc2)[C@H](O)[C@@H](O)[C@@H](CCc2ccccc2)N1Cc1ccccc1`, the affinity in experiment [3], expressed as Ki, was 14.7 nM. Besides, the IC50 in experiment [2] is 200 nM.

With `O=C1N(Cc2ccccc2)[C@@H](COc2ccccc2)[C@H](O)[C@@H](O)[C@H](COc2ccccc2)N1Cc1ccccc1`, in experiment [1], the inhibition worked out at 10%.

In experiment [3], `O=C1N(Cc2ccccc2)[C@H](CCCc2ccccc2)[C@H](O)[C@@H](O)[C@@H](CCCc2ccccc2)N1Cc1ccccc1` registered an inhibitory constant (Ki) of 570 nM. Further, the IC50 in experiment [2] amounted to 10000 nM.

In the case of `O=C1N(Cc2ccccc2)[C@H](COc2ccccc2)[C@@H](O)[C@H](O)[C@@H](COc2ccccc2)N1Cc1ccccc1`, the inhibition in experiment [1] worked out at 0%.

For `O=S1(=O)N(Cc2ccccc2)[C@H](COc2ccccc2)[C@H](O)[C@@H](O)[C@@H](COc2ccccc2)N1Cc1ccccc1`, in experiment [2], the half-maximal inhibitory concentration (IC50) is 200 nM.

Turning to `O=C1N(Cc2ccccc2)[C@H](COc2ccccc2)[C@H](O)[C@@H](O)[C@@H](COc2ccccc2)N1Cc1ccccc1`, half-maximal inhibition in experiment [2] (IC50) was put at 80 nM.

In experiment [3], `O=C1N(Cc2ccccc2)[C@H](CCc2ccccc2)[C@H](O)[C@@H](O)[C@@H](CCc2ccccc2)N1Cc1ccccc1` registered an inhibition constant Ki of 214 nM. The compound also yielded a half-inhibitory concentration (IC50) in experiment [2] of 4000 nM.

For `O=C1N(Cc2ccc(CO)cc2)[C@H](COc2ccccc2)[C@H](O)[C@@H](O)[C@@H](COc2ccccc2)N1Cc1ccc(CO)cc1`, the affinity in experiment [3] corresponds to a Ki of 0.23 nM. This compound yielded an IC50 in experiment [2] of 10 nM.

What is called inhibition is the drop in the measured response relative to a control, in per cent. One may read the IC50 as the concentration at which inhibition is half-maximal. Lower therefore signals greater potency. The term Ki denotes the dissociation constant of the complex between target and ligand, obtained from inhibition or displacement. Lower therefore signals tighter binding.

(Values after ChEMBL document CHEMBL1129971, “Cyclic HIV-1 protease inhibitors derived from mannitol: synthesis, inhibitory potencies, and computational predictions of binding affinities” (J Med Chem, 1997).)
